Assay outcomes: PubChem BioAssay, several laboratories
Rpn11 inh – blocks the human proteasome subunit Rpn11; 360,000 tested, 0.59% active; calls only at 20 µM; AID 588493; human 26S proteasome, Ub4-pepOG fluorescence polarization; 20S core pre-blocked with epoxomicin;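 active = inhibition at 20 µM, scaled to each plate's controls, above about 33%, limit read from the data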
PKA-R1A act – activators of PKA-R1A complex. 340,000 tested, 0.083% active. activation, % at 11.4 µM. PKA-R1A dissociation, Cy5-IP20 fluorescence polarization; scaled: DMSO 0%, 113 µM cGMP 100%. P00514+P68181;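 active = percent activation above the mean of all tested compounds plus 3 SD, cut at about 19% in these data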;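 also: higher means more PKAc released from R1A so a rise in polarization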
CSN inh – CSN deneddylation inhibition; Purified CSN, SCF-Nedd8-OG deneddylation, fluorescence polarization; 360,000 tested, 0.38% active; AID 651999; inhibition, % at 12.5 µM;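 active = pattern-corrected inhibition above about 35%, with an unprinted fluorescence ratio check between 0.5 and 1.5, limit read from the data, passing the limit was not always enough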;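 also: 0% = enzyme with substrate and 100% = substrate without enzyme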
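Detection – fluorescence polarization · System – HEK293T-derived human Csn5 enzyme · Controls – substrate-only high control, full reaction low control · Timing – 90 min, room temperature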
TPT1 inhibitor – blocks Candida albicans tRNA 2'-phosphotransferase. recombinant caTPT1, FP RNA substrate dephosphorylation. AID 1962. inhibition, % at 5 µM. 300,000 tested, 0.81% active;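 active = inhibition above the mean of all tested compounds plus 3 SD, set per screening campaign, cut at about 24% in these data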;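 also: plate controls were DMSO alone for no effect and ferristatin control at 100 nM for full effect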
PKA-R2B activ – activators of human PKA-R2B complex | P22694+P31323 | PKA-R2B holoenzyme dissociation, Cy5-IP20 fluorescence polarization; R2B truncated from residue 108, S112A mutant; 0% DMSO only, 100% 113 µM cGMP | activation, % at 11.4 µM | 340,000 tested, 0.079% active | AID 504700;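 active = activation above a cutoff set at the mean over all compounds plus 3 SD, cut at about 18% in these data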;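 also: higher means more holoenzyme dissociation and a rise in polarization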
HNF4A DNA FP – change in binding of human HNF4 alpha to DNA; P41235; HNF4a-FITC DNA binding, fluorescence polarization, 1 h; activity change, % at 10 µM; 360,000 tested, 0.3% active; in the data active = activity change above about 30%, passing the limit was not always enough
Target sequence (P41235 whole entry, looked up): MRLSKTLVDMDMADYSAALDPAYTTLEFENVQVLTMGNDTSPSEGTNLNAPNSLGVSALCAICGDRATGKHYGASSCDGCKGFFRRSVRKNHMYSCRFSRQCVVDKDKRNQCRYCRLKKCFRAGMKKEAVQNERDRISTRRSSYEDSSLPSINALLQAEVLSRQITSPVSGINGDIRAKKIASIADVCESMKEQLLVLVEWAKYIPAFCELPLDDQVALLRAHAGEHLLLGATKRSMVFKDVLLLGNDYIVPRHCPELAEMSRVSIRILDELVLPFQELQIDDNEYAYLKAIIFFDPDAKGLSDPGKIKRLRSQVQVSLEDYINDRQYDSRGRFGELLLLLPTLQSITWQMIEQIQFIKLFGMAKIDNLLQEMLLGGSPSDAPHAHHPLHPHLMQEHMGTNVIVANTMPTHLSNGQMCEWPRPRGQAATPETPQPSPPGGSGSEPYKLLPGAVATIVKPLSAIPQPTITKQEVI
TPT1 inh confirm – TPT1 (C. albicans) inhibition, confirmation | shares compounds with TPT1 inhibitor | recombinant caTPT1, fluorescence polarization, RNase T1 coupled | inhibition, % at 5 µM | 2,400 tested, 74% active;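 active = inhibition above the primary screen limit, the mean inhibition of all tested compounds plus 3 SD, cut at about 25% in these data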
RNase T1 inh – counter-screen for TPT1 inhibitors: inhibitors of Aspergillus oryzae RNase T1. shares compounds with TPT1 inhibitor. RNase T1 cleavage, fluorescence polarization, 1536-well. inhibition, % at 5 µM. 2,400 tested, 83% active;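 active = inhibition above the solvent-only control well mean plus 3 SD, limit set per screening run, cut at about 23% in these data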;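 also: plate controls were DMSO wells with enzyme for no effect and wells without RNase T1 for full effect; inhibitors block cleavage so intact labeled substrate keeps polarization high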
Target sequence (P00651 whole entry, looked up): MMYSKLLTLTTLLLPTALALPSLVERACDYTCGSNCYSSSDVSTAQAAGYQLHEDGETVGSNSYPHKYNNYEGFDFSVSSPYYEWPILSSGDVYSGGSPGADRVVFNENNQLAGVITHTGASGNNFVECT
An asterisk follows results filed as active. An excerpt weighted towards active compounds, which were near 1.6% of everything screened.

Screening Cc1ccc(-c2nnc(Nc3ccc4c(c3)OCO4)c3ccccc23)cc1S(=O)(=O)NC(C)C returned Rpn11 inh inactive, PKA-R1A act 16, CSN inh 6, TPT1 inhibitor 52*, PKA-R2B activ 5, HNF4A DNA FP 2, TPT1 inh confirm 7 and RNase T1 inh 12.
Screening CN1/C(=C/C2CC(=O)N(c3ccc([N+](=O)[O-])cc3)C2=O)C(C)(C)c2ccccc21 (stereo unspecified) returned Rpn11 inh inactive, PKA-R1A act 7, CSN inh 5, TPT1 inhibitor 25*, PKA-R2B activ 0, HNF4A DNA FP 1, TPT1 inh confirm 14 and RNase T1 inh 20.
Screening COc1ccccc1Cc1c(-c2ccccc2)nc2ccc(Cl)cn12 returned Rpn11 inh inactive, CSN inh 5 and HNF4A DNA FP 12.
`COc1ccc(CN2C(=O)c3ccccc3C(/C=N/OCc3ccc(Cl)cc3)C2=O)cc1` (stereo unspecified) gave Rpn11 inh inactive, PKA-R1A act 4, CSN inh -3, TPT1 inhibitor 43*, PKA-R2B activ -6, HNF4A DNA FP 2, TPT1 inh confirm 65* and RNase T1 inh 75*.
`Cc1cccc(N2CCN(C(=O)c3ccc4c(c3)NC(=O)C(CSCc3cccc(F)c3)N4)CC2)c1C` (stereo unspecified) gave TPT1 inhibitor 134*, TPT1 inh confirm 131* and RNase T1 inh 125*.
COc1cc(/C=C(/C#N)c2nc3ccccc3[nH]2)ccc1OCc1ccc(C(=O)O)o1 was read as Rpn11 inh inactive, PKA-R1A act 2, CSN inh 1, TPT1 inhibitor 11, PKA-R2B activ 1 and HNF4A DNA FP 5.
Screening C=CCC1=C/C(=C\c2c(N)n3nc(CC(=O)N4CCCC4)sc3nc2=O)C=C(OC)C1=O returned PKA-R1A act -5, CSN inh 34, TPT1 inhibitor 20, PKA-R2B activ -4 and HNF4A DNA FP 16.
COc1ccc(NC(=O)CSc2n[nH]c(-c3ccccc3)n2)cc1S(N)(=O)=O was read as Rpn11 inh inactive, PKA-R1A act -4, CSN inh -1, PKA-R2B activ -14 and HNF4A DNA FP 3.
Screening COc1ccccc1N(CC(=O)NCCN1CCOCC1)S(=O)(=O)c1ccc(C)cc1 returned Rpn11 inh inactive, PKA-R1A act -2, CSN inh 9, TPT1 inhibitor 2, PKA-R2B activ 3 and HNF4A DNA FP 5.
CCOC(=O)N1CCN(C(=O)CN(Cc2ccccc2)S(C)(=O)=O)CC1 was read as Rpn11 inh inactive, PKA-R1A act 0, CSN inh -1, TPT1 inhibitor -2, PKA-R2B activ 1 and HNF4A DNA FP 0.
`CCC(C)[C@H]1COCCS(=O)(=O)N1Cc1ccc(Cl)cc1Cl` (stereo partly specified) gave Rpn11 inh inactive, PKA-R1A act -2, CSN inh 0, TPT1 inhibitor -5, PKA-R2B activ -17 and HNF4A DNA FP 0.
`CC(=Nc1cccc(C)c1)c1sc2ccccc2c1O` gave Rpn11 inh inactive, PKA-R1A act -18, CSN inh 9, TPT1 inhibitor 42*, PKA-R2B activ -14, HNF4A DNA FP 16, TPT1 inh confirm 68* and RNase T1 inh 80*.
Screening Cc1nc2ccccc2nc1OCC(=O)Nc1ccccc1 returned Rpn11 inh inactive, PKA-R1A act 10, CSN inh 0, TPT1 inhibitor 96*, PKA-R2B activ 13, HNF4A DNA FP 0, TPT1 inh confirm 4 and RNase T1 inh 5.
Screening CCN(CC)c1ccc(/C=C(\C#N)C(=O)NCc2ccco2)cc1 returned TPT1 inhibitor 110*, TPT1 inh confirm 104* and RNase T1 inh 114*.
O=C(CSc1ccccc1)N1CCN(c2ccc(F)cc2)CC1 was read as Rpn11 inh inactive, PKA-R1A act -3, CSN inh -1, TPT1 inhibitor -4, PKA-R2B activ -2 and HNF4A DNA FP 1.
CCN(CC)C(=O)C1=C(C)N(Cc2ccccc2)C(=O)C(CC(=O)NCCc2ccccn2)C1 (stereo unspecified) was read as Rpn11 inh inactive, PKA-R1A act -10, CSN inh 0, PKA-R2B activ -7 and HNF4A DNA FP 2.
O=C1CSC(=S)N1/N=C/c1c(F)cccc1F was read as Rpn11 inh inactive, PKA-R1A act -3, CSN inh 0, TPT1 inhibitor 3, PKA-R2B activ 3 and HNF4A DNA FP 0.
For O=C(CC(C(=O)O)c1ccccc1)Nc1cccc2ccccc12 (stereo unspecified) the results were Rpn11 inh inactive, PKA-R1A act -1, CSN inh -12, TPT1 inhibitor 30*, PKA-R2B activ -2, HNF4A DNA FP 2, TPT1 inh confirm 5 and RNase T1 inh 8.
Cc1ccc2c(CSc3nc4ccccc4c(=O)n3CCCO)cc(=O)oc2c1C was read as Rpn11 inh inactive, PKA-R1A act 2, CSN inh 4, TPT1 inhibitor 32*, PKA-R2B activ -1, HNF4A DNA FP 3, TPT1 inh confirm 5 and RNase T1 inh 9.
`CCN1CCc2c(sc(NC(=O)c3ccc(S(=O)(=O)N(C)c4ccccc4)cc3)c2C(=O)NC)C1` gave Rpn11 inh inactive, PKA-R1A act -15, CSN inh 19, TPT1 inhibitor 133*, PKA-R2B activ 3, HNF4A DNA FP 27, TPT1 inh confirm 150* and RNase T1 inh 145*.
For O=C(Nc1cccc(Cl)c1)c1cc2c(=O)n3ccccc3nc2s1 the results were Rpn11 inh inactive, PKA-R1A act 1, CSN inh -2, TPT1 inhibitor 1, PKA-R2B activ -8 and HNF4A DNA FP 2.
For O=C(Nc1ccccc1)c1ccc(NCCc2ccccc2)c([N+](=O)[O-])c1 the results were PKA-R1A act 8, CSN inh 133, TPT1 inhibitor 45*, PKA-R2B activ -3, HNF4A DNA FP 152, TPT1 inh confirm 105* and RNase T1 inh 115*.
`O=C(CSc1nnc(CNC(=O)c2ccco2)o1)Nc1cccc(Cl)c1` gave Rpn11 inh inactive, PKA-R1A act 2, CSN inh -1, TPT1 inhibitor 2, PKA-R2B activ -2 and HNF4A DNA FP 3.
